Activity calls are given as the source filed them. The calls are words filed in the database; no cut-off is given here.
Legend:
[1] = Degree of specificity expressed as the ratio of I50 of AChE to I50 of ChAT
Summary of the method: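 Ratio of AChE I50 to ChAT I50. ChAT: partially purified rat brain enzyme, 3 min at 37 °C, 0.1 mM [14C]acetyl-CoA, 5 mM choline. AChE: commercial enzyme, 10 min at 37 °C, [14C]acetylcholine, 1% Triton-X. Radiometric read-out for both; inhibitors tested 10^-3–10^-8 M.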

Acetylcholinesterase = target: T1, Acetylcholinesterase (Rattus norvegicus, UniProt P37136); assay: Inhibition of acetylcholinesterase (AChE) activity; details: read-out: I50
T1 sequence (P37136 whole entry): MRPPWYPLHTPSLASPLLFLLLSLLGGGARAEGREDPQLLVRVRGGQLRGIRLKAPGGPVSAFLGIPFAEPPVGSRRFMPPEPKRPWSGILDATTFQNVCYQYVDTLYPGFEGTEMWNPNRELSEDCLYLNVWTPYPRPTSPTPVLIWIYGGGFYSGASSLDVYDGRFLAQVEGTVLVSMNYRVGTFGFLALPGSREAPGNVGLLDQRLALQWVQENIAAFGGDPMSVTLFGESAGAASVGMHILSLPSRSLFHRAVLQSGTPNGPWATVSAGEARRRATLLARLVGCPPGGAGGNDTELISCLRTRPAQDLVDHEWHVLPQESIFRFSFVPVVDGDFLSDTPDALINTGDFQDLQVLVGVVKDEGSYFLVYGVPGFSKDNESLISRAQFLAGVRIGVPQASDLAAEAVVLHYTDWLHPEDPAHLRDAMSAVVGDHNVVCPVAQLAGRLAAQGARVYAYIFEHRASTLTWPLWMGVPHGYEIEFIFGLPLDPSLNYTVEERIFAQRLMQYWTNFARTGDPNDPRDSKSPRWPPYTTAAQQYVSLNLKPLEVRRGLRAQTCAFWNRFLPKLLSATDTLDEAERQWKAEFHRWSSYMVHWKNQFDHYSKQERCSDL

[2] = target: T2, Choline O-acetyltransferase (Rattus norvegicus, UniProt P32738); assay: (§1) Inhibition of choline acetyltransferase (ChAT) activity; details: read-out: I50
T2 sequence (P32738 whole entry): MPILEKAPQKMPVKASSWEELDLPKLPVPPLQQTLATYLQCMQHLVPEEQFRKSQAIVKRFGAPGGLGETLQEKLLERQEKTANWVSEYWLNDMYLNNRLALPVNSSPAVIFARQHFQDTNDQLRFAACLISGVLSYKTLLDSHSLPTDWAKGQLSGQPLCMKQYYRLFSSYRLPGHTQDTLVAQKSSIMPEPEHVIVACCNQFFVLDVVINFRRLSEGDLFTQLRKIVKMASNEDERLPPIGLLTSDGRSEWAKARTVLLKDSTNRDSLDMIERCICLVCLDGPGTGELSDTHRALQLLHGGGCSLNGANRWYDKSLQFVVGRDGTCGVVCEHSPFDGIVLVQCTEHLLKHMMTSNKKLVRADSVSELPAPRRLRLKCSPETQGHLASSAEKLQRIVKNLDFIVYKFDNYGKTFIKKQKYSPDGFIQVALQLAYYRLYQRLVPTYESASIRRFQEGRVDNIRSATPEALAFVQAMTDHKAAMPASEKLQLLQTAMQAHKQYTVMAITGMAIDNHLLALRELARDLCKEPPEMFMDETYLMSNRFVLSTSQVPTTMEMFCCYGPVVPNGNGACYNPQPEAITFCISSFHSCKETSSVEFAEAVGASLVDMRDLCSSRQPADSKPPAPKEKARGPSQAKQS

[3] = target: T2, Choline O-acetyltransferase; assay: as §1; details: read-out: I50; remark: listed apart in the source
Summary of the method: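 Rat brain enzyme, partially purified (through CM-Sephadex batch elution), stored -20 °C, diluted for linear kinetics. Radiolabelled product counted by scintillation. Inhibitors tested 10^-3–10^-8 M; I50 reported.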

[4] = target: T3, Acetylcholinesterase (Rattus norvegicus) (UniProt P37136)
T3 sequence (whole entry): T1 sequence (P37136 whole entry)

[5] = target: T4, Choline O-acetyltransferase (Rattus norvegicus) (UniProt P32738); assay: Inhibition of choline acetyltransferase (ChAT) activity; NI is no inhibition observed up to 0.001 M
T4 sequence (whole entry): T2 sequence (P32738 whole entry)

| Compound | Ratio [1] | IC50 (Acetylcholinesterase) | IC50 [2] | IC50 [3] | I50 [4] | I50 [5] |
| --- | --- | --- | --- | --- | --- | --- |
| Cc1c[n+](CCO)ccc1/C=C/c1cccc2ccccc12 | 16 | 27 µM | 1.7 µM |  |  |  |
| CCNC(=O)NC(=O)CBr |  |  |  | 250 µM | inactive |  |
| O=C(CO)C[n+]1ccc(/C=C/c2cccc3ccccc23)cc1 | > 200 |  | 3 µM |  |  |  |
| CCC[n+]1ccc(/C=C/c2cccc3ccccc23)cc1 | 92 | 17.5 µM | 0.19 µM |  |  |  |
| CCOC(=O)C[n+]1ccc(/C=C/c2cccc3ccccc23)c(C)c1 | 8 | 10 µM | 1.2 µM |  |  |  |
| CCCC[n+]1ccc(/C=C/c2cccc3ccccc23)cc1 | 11 | 3.9 µM | 0.37 µM |  |  |  |
| O=C(O)CC[n+]1ccc(/C=C/c2cccc3ccccc23)cc1 | 25 | 1000 µM | 40 µM |  |  |  |
| NC(=O)NC(=O)CBr |  |  |  | 130 µM | inactive |  |
| Cc1c[n+](CC(N)=O)ccc1/C=C/c1cccc2ccccc12 | 132 | 45 µM | 0.34 µM |  |  |  |
| CCOC(=O)C(C(=O)OCC)[n+]1ccc(/C=C/c2cccc3ccccc23)cc1 | 24 | 500 µM | 21 µM |  |  |  |
| NC(=O)NC(=O)C[n+]1ccc(/C=C/c2cccc3ccccc23)cc1 | 38 | 140 µM | 3.7 µM |  |  |  |
| CCNC(=O)NC(=O)C[n+]1ccc(/C=C/c2cccc3ccccc23)cc1 | 33 | 130 µM | 3.9 µM |  |  |  |
| C(=C\c1cccc2ccccc12)/c1ccncc1 | > 26 |  | 38 µM |  | inactive |  |
| O=C(O)C[n+]1ccc(/C=C/c2cccc3ccccc23)cc1 | > 22 |  | 46 µM |  | inactive |  |
| Cc1c[n+](CCC(=O)O)ccc1/C=C/c1cccc2ccccc12 | 17 | 750 µM | 45 µM |  |  |  |
| OCCC[n+]1ccc(/C=C/c2cccc3ccccc23)cc1 | 28 | 36 µM | 1.3 µM |  |  |  |
| NCCC[n+]1ccc(/C=C/c2cccc3ccccc23)cc1 | 42 | 220 µM | 5.3 µM |  |  |  |
| CC(=O)C[n+]1ccc(/C=C/c2cccc3ccccc23)cc1 | 8 | 31 µM | 3.7 µM |  |  |  |
| Cc1c[n+](CCN)ccc1/C=C/c1cccc2ccccc12 | 6 | 30 µM | 5 µM |  |  |  |
| Cc1cnccc1/C=C/c1cccc2ccccc12 | > 25 |  | 40 µM |  | inactive |  |
| C[N+]1=CC=NC1/C=C/c1cccc2ccccc12 (stereo not given) |  | 51 µM |  |  |  | inactive |
| NCC[n+]1ccc(/C=C/c2cccc3ccccc23)cc1 | 16 | 64 µM | 3.9 µM |  |  |  |
| CCOC(=O)C[n+]1ccc(/C=C/c2cccc3ccccc23)cc1 | 32 | 32 µM | 1 µM |  |  |  |
| OCC[n+]1ccc(/C=C/c2cccc3ccccc23)cc1 | 40 | 68 µM | 1.7 µM |  |  |  |
| C[n+]1ccc(/C=C/c2cccc3ccccc23)cc1 | 77 | 30 µM | 0.39 µM |  |  |  |
| O=C(CBr)C[n+]1ccc(/C=C/c2cccc3ccccc23)cc1 | 4 | 40 µM | 10 µM |  |  |  |
| CCCCCCC(C)OC(=O)CC(=O)C[n+]1ccc(/C=C/c2cccc3ccccc23)cc1 (stereo not given) | 7 | 350 µM | 50 µM |  |  |  |
| NC(=O)C[n+]1ccc(/C=C/c2cccc3ccccc23)cc1 | 296 | 80 µM | 0.27 µM |  |  |  |
